Laboratory results: ChEMBL document CHEMBL2062375, “Discovery of an orally efficacious inhibitor of anaplastic lymphoma kinase” (J Med Chem, 2012)
Active and inactive are the calls of the source. The calls are words filed in the database; no cut-off is given here.

Experiments:
[1] = AUC in SCID mouse at 10 mg/kg, po; format: ADME, organism-based; parameters: dose 10 mg/kg, route oral; conditions: plasma
Summary of the method: (§1)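 Mouse PK. IV via the lateral tail vein in 3% DMSO/30% Solutol/67% PBS, or oral gavage in 100% PEG400, 100 μL dose volume, after an overnight fast. Trunk blood was taken from three mice per time point over 6 h. Plasma was acetonitrile-precipitated and analysed by LC-MS/MS. Parameters were derived noncompartmentally.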

[2] = Drug level in SCID/beige mouse tumor xenografted with human KARPAS299 cells expressing NPM-ALK at 10 mg/kg, po bid after 2 hrs post last dose by LC-MS/MS analysis; format: ADME, organism-based, Neoplasm, KARPAS-299; parameters: dose 10 mg/kg, route oral; conditions: read-out: Drug uptake
Summary of the method: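 Female SCID/beige mice, 6–8 weeks old, implanted sc in the left flank with exponentially growing Karpas-299 cells. At about 600 mm³ tumours, mice were randomized (8–10/group) and given PEG400 vehicle or compound orally b.i.d., 100 μL, for 12 days. Tumour volume (0.5236LW(L+W)/2) and body weight were recorded every 2–3 days; Mann–Whitney test. Plasma and tumour levels were measured by LC-MS/MS 2 h after the final dose, mean ± SEM.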

[3] = biological target: Mitogen-activated protein kinase kinase kinase kinase 2 (Homo sapiens) (UniProt Q12851); conditions: 1 uM
[4] = biological target: T1, Tyrosine-protein kinase Fer (Homo sapiens, UniProt P16591); conditions: 1 uM
SK-N-AS = assay: Antitumor activity against human SK-N-AS cells expressing wild type ALK assessed as growth inhibition administered as po bid; format: functional, organism-based
[5] = Tmax in Sprague-Dawley rat at 10 mg/kg, po; format: ADME, organism-based; parameters: dose 10 mg/kg, route oral; conditions: in vivo
Summary of the method: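 PK: overnight-fasted animals. Rat oral gavage 5 mL/kg in 40% HPβCD, serial tail-vein blood over 6 h. Dog oral gavage 1 mL/kg, monkey nasogastric 2 mL/kg, femoral-vein blood over 24 h. Plasma protein-precipitated with acetonitrile, LCMS/MS with internal standard; noncompartmental analysis, individual animals n = 3, mean ± SEM.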

[6] = biological target: T1, Tyrosine-protein kinase Fer; assay: Inhibition of human Fer
[7] = Cmax in cynomolgus monkey at 10 mg/kg, po; format: ADME, organism-based, Macaca fascicularis; parameters: dose 10 mg/kg, route oral; conditions: in vivo
Summary of the method: (§2)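 Dog and monkey PK. IV 0.5 mL/kg in 40% HPβCD via the saphenous vein. Oral dosing was 1 mL/kg by gavage in dogs and 2 mL/kg by nasogastric tube in monkeys, after an overnight fast. Serial femoral-vein blood was taken into heparin over 24 h. Plasma was acetonitrile-precipitated and analysed by LC-MS/MS. Parameters were noncompartmental, n = 3, mean ± SEM.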

[8] = Half life in CD-1 mouse at 1 mg/kg, iv; format: ADME, organism-based; parameters: dose 1 mg/kg, route intravenous; conditions: in vivo; summary of the method: as §1
[9] = Plasma clearance in SCID mouse at 1 mg/kg, iv; format: ADME, organism-based; parameters: dose 1 mg/kg, route intravenous
Summary of the method: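 Mouse IV PK: lateral tail vein dosing, 100 μL in 3% DMSO/30% Solutol/67% PBS; trunk blood from three mice per time point over 6 h. Plasma precipitated with acetonitrile, drug quantified by LCMS/MS against internal standard; noncompartmental analysis.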

[10] = Half life in SCID mouse at 1 mg/kg, iv; format: ADME, organism-based; parameters: dose 1 mg/kg, route intravenous; conditions: in vivo; summary of the method: as §1
[11] = biological target: Ribosomal protein S6 kinase alpha-1 (Homo sapiens, UniProt Q15418); assay: Inhibition of human Rsk1
Summary of the method: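 Millipore KinaseProfiler activity assays on a 259-kinase panel; kinases inhibited by ≥90% at 1 μM then taken to full IC50 determination.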

[12] = biological target: Ribosomal protein S6 kinase alpha-6 (Homo sapiens, UniProt Q9UK32); conditions: 1 uM
Mus musculus = assay: Toxicity in SCID mouse xenografted with human KARPAS299 cells expressing NPM-ALK assessed as overt toxicity at 10 to 30 mg/kg, po bid; format: organism-based, KARPAS-299; parameters: dose 10-30 mg/kg, route oral; conditions: in vivo
Summary of the method: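 Female SCID/beige mice (6–8 weeks), Karpas-299 cells implanted sc in left flank; at ~600 mm³ randomized (8–10/group), dosed orally in PEG400, 100 μL, b.i.d. for 12 days. Body weight every 2–3 days; plasma and tumor sampled 2 h after final dose, drug by LCMS/MS; Mann–Whitney rank sum statistics.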

[13] = Half life in cynomolgus monkey at 10 mg/kg, po; format: ADME, organism-based, Macaca fascicularis; parameters: dose 10 mg/kg, route oral; conditions: in vivo; summary of the method: as §2
[14] = biological target: NUAK family SNF1-like kinase 1 (Homo sapiens, UniProt O60285); assay: Inhibition of human ARK5
[15] = Cmax in rat at 55 mg/kg, po; format: ADME, organism-based; parameters: dose 55 mg/kg, route oral; conditions: in vivo
Summary of the method: (§3)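 Rat oral dose escalation at 10, 30, 55 and 100 mg/kg. Gavage at 5 mL/kg in 40% HPβCD after an overnight fast. Serial tail-vein blood was drawn into heparinized tubes. Plasma was protein-precipitated with acetonitrile and assayed by LC-MS/MS. Cmax and AUC0–12 were derived noncompartmentally; n = 2 at 10 mg/kg.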

[16] = AUC in cynomolgus monkey at 1 mg/kg, iv; format: ADME, organism-based, Macaca fascicularis; parameters: dose 1 mg/kg, route intravenous; conditions: plasma; summary of the method: as §2
[17] = AUC (0 to 12 hrs) in rat 55 mg/kg, po; format: ADME, organism-based; parameters: time < 12 hr, dose 55 mg/kg, route oral; conditions: plasma; summary of the method: as §3
[18] = Cmax in rat at 30 mg/kg, po; format: ADME, organism-based; parameters: dose 30 mg/kg, route oral; conditions: in vivo; summary of the method: as §3
[19] = biological target: Receptor-type tyrosine-protein kinase FLT3 (Homo sapiens) (UniProt P36888); conditions: 1 uM
[20] = biological target: Ribosomal protein S6 kinase alpha-2 (Homo sapiens, UniProt Q15349); conditions: 1 uM
Focal adhesion kinase 1 = Focal adhesion kinase 1 (Homo sapiens, UniProt Q05397); assay: Inhibition of human FAK
Summary of the method: (§4)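 Commercial activity-assay panel of 259 kinases. Each kinase was first screened at 1 μM, and those inhibited by ≥90% went on to full IC50 determination.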

[21] = AUC (0 to 12 hrs) in rat 30 mg/kg, po; format: ADME, organism-based; parameters: time < 12 hr, dose 30 mg/kg, route oral; conditions: plasma; summary of the method: as §3
[22] = AUC (0 to 12 hrs) in rat 10 mg/kg, po; format: ADME, organism-based; parameters: time < 12 hr, dose 10 mg/kg, route oral; conditions: plasma; summary of the method: as §3
[23] = Volume of distribution in cynomolgus monkey at 1 mg/kg, iv; format: ADME, organism-based, Macaca fascicularis; parameters: dose 1 mg/kg, route intravenous; conditions: in vivo
Summary of the method: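 IV PK: rats via lateral tail vein (1 mL/kg; 3% DMSO/30% Solutol/67% PBS), serial tail-vein blood over 6 h. Dogs and monkeys via saphenous vein (0.5 mL/kg in 40% HPβCD), femoral-vein blood over 24 h. Acetonitrile protein precipitation, LCMS/MS; noncompartmental parameters from individual animals, n = 3, mean ± SEM.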

[24] = biological target: Mitogen-activated protein kinase 8 (Homo sapiens, UniProt P45983); conditions: 1 uM
[25] = Cmax in Sprague-Dawley rat at 10 mg/kg, po; format: ADME, organism-based; parameters: dose 10 mg/kg, route oral; conditions: in vivo
Summary of the method: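 Rat PK. IV via the lateral tail vein, 1 mL/kg in 3% DMSO/30% Solutol/67% PBS, or oral gavage at 5 mL/kg in 40% HPβCD, after an overnight fast. Serial tail-vein blood was taken into heparin over 6 h. Plasma was acetonitrile-precipitated and analysed by LC-MS/MS. Parameters were noncompartmental, n = 3, mean ± SEM.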

[26] = AUC in SCID mouse at 1 mg/kg, iv; format: ADME, organism-based; parameters: dose 1 mg/kg, route intravenous; conditions: plasma; summary of the method: as §1
[27] = Cmax in CD-1 mouse at 10 mg/kg, po; format: ADME, organism-based; parameters: dose 10 mg/kg, route oral; conditions: in vivo; summary of the method: as §1
[28] = biological target: Serine/threonine-protein kinase Chk2 (Homo sapiens, UniProt O96017); assay: Inhibition of human CHK2; summary of the method: as §4
[29] = Cmax in rat at 100 mg/kg, po; format: ADME, organism-based; parameters: dose 100 mg/kg, route oral; conditions: in vivo; summary of the method: as §3

Chain of Mitogen-activated protein kinase 8 (P45983 whole entry): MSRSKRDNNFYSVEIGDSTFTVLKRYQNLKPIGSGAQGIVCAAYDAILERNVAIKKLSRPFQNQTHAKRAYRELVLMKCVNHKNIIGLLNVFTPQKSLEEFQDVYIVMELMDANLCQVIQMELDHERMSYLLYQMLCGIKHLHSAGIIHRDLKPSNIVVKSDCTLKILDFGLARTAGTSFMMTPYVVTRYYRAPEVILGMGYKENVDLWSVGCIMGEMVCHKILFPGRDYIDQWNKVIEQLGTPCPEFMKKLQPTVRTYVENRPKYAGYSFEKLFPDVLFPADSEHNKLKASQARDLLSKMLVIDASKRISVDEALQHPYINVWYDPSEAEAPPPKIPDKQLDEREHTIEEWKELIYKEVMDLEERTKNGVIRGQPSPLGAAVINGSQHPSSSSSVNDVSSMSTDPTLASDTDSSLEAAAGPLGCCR
Chain of Ribosomal protein S6 kinase alpha-6 (Q9UK32 whole entry): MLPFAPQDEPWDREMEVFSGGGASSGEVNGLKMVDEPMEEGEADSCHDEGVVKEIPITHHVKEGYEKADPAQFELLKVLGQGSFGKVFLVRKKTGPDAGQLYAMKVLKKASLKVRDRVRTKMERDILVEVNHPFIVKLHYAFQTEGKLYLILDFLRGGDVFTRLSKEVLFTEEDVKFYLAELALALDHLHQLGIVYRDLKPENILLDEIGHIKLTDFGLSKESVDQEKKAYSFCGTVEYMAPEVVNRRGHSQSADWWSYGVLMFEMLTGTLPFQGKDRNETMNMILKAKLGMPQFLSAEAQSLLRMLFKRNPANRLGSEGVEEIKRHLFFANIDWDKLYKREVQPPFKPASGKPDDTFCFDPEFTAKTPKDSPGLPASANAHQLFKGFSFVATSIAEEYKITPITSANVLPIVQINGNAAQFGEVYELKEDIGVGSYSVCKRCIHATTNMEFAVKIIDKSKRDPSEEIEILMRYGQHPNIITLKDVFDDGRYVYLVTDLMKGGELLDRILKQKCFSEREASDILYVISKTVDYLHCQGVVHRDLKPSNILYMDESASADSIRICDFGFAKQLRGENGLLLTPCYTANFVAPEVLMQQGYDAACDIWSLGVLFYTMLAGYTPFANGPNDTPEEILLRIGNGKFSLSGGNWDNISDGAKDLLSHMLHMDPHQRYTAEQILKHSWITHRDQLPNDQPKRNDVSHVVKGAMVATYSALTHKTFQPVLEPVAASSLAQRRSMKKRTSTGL
Chain of Focal adhesion kinase 1 (Q05397 whole entry): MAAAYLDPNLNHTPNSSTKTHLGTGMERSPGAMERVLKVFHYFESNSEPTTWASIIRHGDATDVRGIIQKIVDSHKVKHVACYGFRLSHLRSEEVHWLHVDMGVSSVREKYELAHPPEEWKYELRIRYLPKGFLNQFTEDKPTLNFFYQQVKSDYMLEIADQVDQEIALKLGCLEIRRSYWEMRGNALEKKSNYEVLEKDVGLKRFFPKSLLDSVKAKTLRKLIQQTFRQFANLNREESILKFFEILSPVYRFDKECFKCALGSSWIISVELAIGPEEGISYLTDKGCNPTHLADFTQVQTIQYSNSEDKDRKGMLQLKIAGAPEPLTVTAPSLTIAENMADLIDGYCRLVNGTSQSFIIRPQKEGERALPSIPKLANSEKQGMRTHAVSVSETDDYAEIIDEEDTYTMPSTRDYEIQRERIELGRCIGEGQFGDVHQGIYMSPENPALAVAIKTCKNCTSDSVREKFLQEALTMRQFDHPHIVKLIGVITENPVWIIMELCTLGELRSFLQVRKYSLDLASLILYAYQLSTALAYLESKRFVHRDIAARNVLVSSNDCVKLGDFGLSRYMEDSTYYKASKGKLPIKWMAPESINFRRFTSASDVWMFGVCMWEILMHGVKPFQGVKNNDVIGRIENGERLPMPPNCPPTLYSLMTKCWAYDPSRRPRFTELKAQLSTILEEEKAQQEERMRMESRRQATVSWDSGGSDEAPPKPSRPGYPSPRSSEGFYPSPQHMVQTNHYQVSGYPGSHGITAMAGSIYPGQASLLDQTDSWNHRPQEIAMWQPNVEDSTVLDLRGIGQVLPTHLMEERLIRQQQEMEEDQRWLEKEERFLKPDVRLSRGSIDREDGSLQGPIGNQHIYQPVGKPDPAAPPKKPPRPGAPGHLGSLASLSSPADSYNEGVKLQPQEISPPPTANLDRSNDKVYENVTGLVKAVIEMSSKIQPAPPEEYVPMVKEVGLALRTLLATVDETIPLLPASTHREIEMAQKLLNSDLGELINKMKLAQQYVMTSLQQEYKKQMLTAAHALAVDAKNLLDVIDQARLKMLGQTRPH
Chain of Receptor-type tyrosine-protein kinase FLT3 (Homo sapiens) (P36888 whole entry): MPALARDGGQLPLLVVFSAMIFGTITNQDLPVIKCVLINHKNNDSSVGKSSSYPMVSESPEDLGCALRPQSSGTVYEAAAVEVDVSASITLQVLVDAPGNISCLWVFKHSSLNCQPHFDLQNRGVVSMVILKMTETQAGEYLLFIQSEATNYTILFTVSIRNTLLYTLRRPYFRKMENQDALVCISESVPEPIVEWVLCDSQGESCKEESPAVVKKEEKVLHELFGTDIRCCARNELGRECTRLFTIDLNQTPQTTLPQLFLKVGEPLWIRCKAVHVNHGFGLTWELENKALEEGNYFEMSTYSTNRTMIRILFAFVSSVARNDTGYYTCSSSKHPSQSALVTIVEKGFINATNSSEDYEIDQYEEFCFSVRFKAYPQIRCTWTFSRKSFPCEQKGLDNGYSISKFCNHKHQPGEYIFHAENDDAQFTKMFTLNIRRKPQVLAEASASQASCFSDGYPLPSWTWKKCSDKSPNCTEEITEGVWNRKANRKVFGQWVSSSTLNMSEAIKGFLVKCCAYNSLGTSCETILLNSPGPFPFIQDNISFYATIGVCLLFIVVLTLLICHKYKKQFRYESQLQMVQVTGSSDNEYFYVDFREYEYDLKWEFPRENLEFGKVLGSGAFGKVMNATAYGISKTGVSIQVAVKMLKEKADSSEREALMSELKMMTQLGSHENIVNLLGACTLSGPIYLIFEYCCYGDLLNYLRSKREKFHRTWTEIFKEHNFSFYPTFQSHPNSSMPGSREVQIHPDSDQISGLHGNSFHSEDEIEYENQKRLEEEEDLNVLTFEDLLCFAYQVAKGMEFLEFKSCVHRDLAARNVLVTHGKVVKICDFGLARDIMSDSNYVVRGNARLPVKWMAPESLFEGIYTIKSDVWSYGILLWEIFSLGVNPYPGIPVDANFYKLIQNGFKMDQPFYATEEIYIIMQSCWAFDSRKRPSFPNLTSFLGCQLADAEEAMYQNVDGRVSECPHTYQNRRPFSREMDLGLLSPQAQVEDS
Chain of Mitogen-activated protein kinase kinase kinase kinase 2 (Homo sapiens) (Q12851 whole entry): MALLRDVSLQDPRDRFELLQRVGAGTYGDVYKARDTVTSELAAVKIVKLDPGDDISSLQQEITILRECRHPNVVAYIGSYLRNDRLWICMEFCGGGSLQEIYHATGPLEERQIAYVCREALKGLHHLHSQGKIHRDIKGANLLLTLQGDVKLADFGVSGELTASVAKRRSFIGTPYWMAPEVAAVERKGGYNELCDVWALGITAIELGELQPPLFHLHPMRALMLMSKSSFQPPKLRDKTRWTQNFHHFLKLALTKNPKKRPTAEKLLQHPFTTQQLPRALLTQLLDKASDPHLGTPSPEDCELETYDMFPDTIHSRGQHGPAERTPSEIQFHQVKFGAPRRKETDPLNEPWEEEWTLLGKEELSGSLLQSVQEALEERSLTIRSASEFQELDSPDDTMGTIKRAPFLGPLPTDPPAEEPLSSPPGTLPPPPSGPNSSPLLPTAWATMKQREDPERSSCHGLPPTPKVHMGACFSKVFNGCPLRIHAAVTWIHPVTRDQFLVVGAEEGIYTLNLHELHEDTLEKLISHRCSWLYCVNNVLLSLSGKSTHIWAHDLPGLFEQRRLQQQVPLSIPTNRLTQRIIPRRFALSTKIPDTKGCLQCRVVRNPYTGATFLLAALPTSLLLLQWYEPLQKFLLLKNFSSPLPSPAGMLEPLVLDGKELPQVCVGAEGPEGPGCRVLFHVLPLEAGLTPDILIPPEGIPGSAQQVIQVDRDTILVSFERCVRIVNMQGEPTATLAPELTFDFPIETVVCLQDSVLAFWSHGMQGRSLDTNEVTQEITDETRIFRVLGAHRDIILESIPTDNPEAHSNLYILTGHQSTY
Chain of NUAK family SNF1-like kinase 1 (O60285 whole entry): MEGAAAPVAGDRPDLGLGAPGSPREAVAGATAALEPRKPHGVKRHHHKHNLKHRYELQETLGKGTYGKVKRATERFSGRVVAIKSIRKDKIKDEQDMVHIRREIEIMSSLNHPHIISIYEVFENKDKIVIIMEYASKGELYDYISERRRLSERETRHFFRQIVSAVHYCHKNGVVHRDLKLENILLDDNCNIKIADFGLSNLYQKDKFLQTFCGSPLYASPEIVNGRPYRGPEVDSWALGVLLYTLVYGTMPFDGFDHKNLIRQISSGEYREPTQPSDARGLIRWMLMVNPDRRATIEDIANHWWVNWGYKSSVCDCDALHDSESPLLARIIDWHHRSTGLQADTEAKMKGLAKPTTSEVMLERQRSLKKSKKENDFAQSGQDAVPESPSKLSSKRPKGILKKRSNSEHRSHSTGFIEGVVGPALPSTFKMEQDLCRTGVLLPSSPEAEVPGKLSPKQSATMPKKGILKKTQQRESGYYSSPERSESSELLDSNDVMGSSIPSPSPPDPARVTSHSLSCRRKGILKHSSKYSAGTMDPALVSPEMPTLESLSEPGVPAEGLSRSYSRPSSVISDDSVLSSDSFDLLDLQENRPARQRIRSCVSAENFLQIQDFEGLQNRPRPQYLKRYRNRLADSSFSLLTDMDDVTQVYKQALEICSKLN

SMILES: COc1c(Nc2ncc(Cl)c(N[C@H]3[C@@H](C(N)=O)[C@@H]4C=C[C@H]3C4)n2)ccc2c1CC[C@@H](N1CCOCC1)CC2
- AUC [1]: 21400 ng·h/mL
- concentration at 2 h [2]: 686 ng/g
- inhibition [3]: > 90%
- inhibition [4]: > 90%
- growth inhibition (GI) (SK-N-AS): inactive
- Tmax [5]: 1.3 h
- IC50 [6]: 85 nM
- Cmax [7]: 170 ng/mL
- half-life [8]: 42 min
- clearance [9]: 6 mL/min/kg
- half-life [10]: 108 min
- IC50 [11]: 61 nM
- inhibition [12]: > 90%
- Activity (Mus musculus): Non-toxic
- half-life [13]: 72 min
- IC50 [14]: 26 nM
- Cmax [15]: 2250 ng/mL
- AUC [16]: 615 ng·h/mL
- AUC(0-t) at 12 h [17]: 24100 ng·h/mL
- Cmax [18]: 1010 ng/mL
- inhibition [19]: > 90%
- inhibition [20]: > 90%
- IC50 (Focal adhesion kinase 1): 133 nM
- AUC(0-t) at 12 h [21]: 10900 ng·h/mL
- AUC(0-t) at 12 h [22]: 2570 ng·h/mL
- Vd [23]: 2.9 L/kg
- inhibition [24]: > 90%
- Cmax [25]: 599 ng/mL
- AUC [26]: 3020 ng·h/mL
- Cmax [27]: 880 ng/mL
- IC50 [28]: 29 nM
- Cmax [29]: 3050 ng/mL
